According to ChEMBL document CHEMBL3272008, “Synthesis and biological actions of 2-substituted quinolizidines” (J Med Chem, 1976):
Activity calls are given as the source filed them. The rule behind the calls is not given here.

Experiments:
[1] = Acute toxicity in ip dosed Swiss-Webster mouse administered as single dose after 7 days; format: organism-based; conditions: in vivo
How it was run: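 Mice given a single ip dose at each of four dose levels; lethality followed over 7 days; LD50 with 95% confidence limits estimated by the method of Weil. Compounds dissolved in minimal 1.5 M NaH2PO4, diluted with water; haloperidol in minimal 50% (w/v) tartaric acid-water.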

[2] = test system: Mus musculus; experiment: Depression of forced motor activity in Swiss-Webster mouse at 50 mg/kg, ip after 30 mins by rotarod test relative to control; format: functional; conditions: route intraperitoneal
How it was run: (§1)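 Mice were dosed ip with vehicle or compound dissolved in a minimum of 1.5 M NaH2PO4 and diluted with water. On the rotarod, speed was 4 rpm for 30 sec, then 6 rpm for 30 sec, then increased every 30 sec up to a maximum of 50 rpm until the fall. Each mouse had four trials, two per day on two consecutive days, spaced 4–6 hr apart. The fourth trial was run 30 min after dosing. The read-out was trial time (sec) as % of control, with significance by Student's t test (p < 0.05).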

[3] = test system: Mus musculus; experiment: Depression of forced motor activity in Swiss-Webster mouse at 25 mg/kg, ip after 30 mins by rotarod test relative to control; format: functional; conditions: route intraperitoneal; how it was run: as §1
[4] = test system: Mus musculus; experiment: Depression of forced motor activity in Swiss-Webster mouse at 100 mg/kg, ip after 30 mins by rotarod test relative to control; format: functional; conditions: route intraperitoneal
How it was run: (§2)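 Rotarod in mice: rod at 4 rpm for 30 sec, 6 rpm next 30 sec, then stepped up every 30 sec (max 50 rpm) until fall. Six mice at a time, four trials (two per day, 4–6 hr apart, two consecutive days); vehicle or compound ip 30 min before fourth trial. Time on rod as % of control; Student's t test, p < 0.05.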

[5] = test system: Mus musculus; experiment: Depression of forced motor activity in ip dosed Swiss-Webster mouse after 30 mins by rotarod test relative to control; format: functional, organism-based; how it was run: as §1
[6] = test system: Mus musculus; experiment: Depression of spontaneous motor activity in Swiss-Webster mouse at 50 mg/kg, ip by photocell cage test relative to control; format: functional; conditions: route intraperitoneal
How it was run: (§3)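 Compound was dissolved in minimal 1.5 M NaH2PO4, diluted with water and given ip. Two mice given the same dose went into each of three photocell actophotometer cages 10 min after the rotarod test started. Counts were taken over 15 min, starting 5 min after placement. A factorial design across cages cancelled differences between units. Results were given as % of control, with significance by Student's t test (p < 0.05).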

[7] = test system: Mus musculus; experiment: Depression of spontaneous motor activity in Swiss-Webster mouse at 25 mg/kg, ip by photocell cage test relative to control; format: functional; conditions: route intraperitoneal; how it was run: as §3
[8] = test system: Mus musculus; experiment: Depression of spontaneous motor activity in Swiss-Webster mouse at 100 mg/kg, ip by photocell cage test relative to control; format: functional; conditions: route intraperitoneal
How it was run: (§4)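 Spontaneous activity in three photocell cages: two mice given the same ip dose placed per cage 10 min after rotarod start; 15-min count begun 5 min after placement. Each dose run in factorial design across all three cages to offset unit sensitivity. Counts expressed as % of control; Student's t test, p < 0.05.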

[9] = test system: Mus musculus; experiment: Depression of spontaneous motor activity in ip dosed Swiss-Webster mouse by photocell cage test relative to control; format: functional, organism-based; how it was run: as §3
[10] = test system: Rattus norvegicus; experiment: Depression of motor activity in Wistar rat at 50 mg/kg, ip after 1 to 5 hrs; format: functional, organism-based; design: dose 50 mg/kg
How it was run: (§5)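 Male Wistar rats (175–225 g) dosed ip (vehicle dilute NaH2PO4 in water). Gross behaviour observed; respiratory rate, heart rate, rectal temperature and pupil size measured. Three treated rats per dose compared with one control.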

[11] = test system: Rattus norvegicus; experiment: Reduction in respiratory rate in Wistar rat at 50 mg/kg, ip; format: functional, organism-based; design: dose 50 mg/kg; how it was run: as §5
[12] = test system: Rattus norvegicus; experiment: Reduction in heart rate in Wistar rat at 50 mg/kg, ip; format: functional, organism-based; design: dose 50 mg/kg; how it was run: as §5
[13] = test system: Rattus norvegicus; experiment: Reduction in body temperature in Wistar rat at 50 mg/kg, ip relative to control; format: functional; conditions: route intraperitoneal; how it was run: as §5
[14] = test system: Rattus norvegicus; experiment: Increase in pupil size in Wistar rat at 50 mg/kg, ip; format: functional, organism-based; design: dose 50 mg/kg; how it was run: as §5
[15] = test system: Rattus norvegicus; experiment: Reduction in ptosis in Wistar rat at 50 mg/kg, ip after 1 to 5 hrs; format: functional, organism-based; design: dose 50 mg/kg; how it was run: as §5
[16] = test system: Mus musculus; experiment: Depression of forced motor activity in Swiss-Webster mouse at 12.5 mg/kg, ip after 30 mins by rotarod test relative to control; format: functional; conditions: route intraperitoneal; how it was run: as §1
[17] = test system: Mus musculus; experiment: Depression of spontaneous motor activity in Swiss-Webster mouse at 12.5 mg/kg, ip by photocell cage test relative to control; format: functional; conditions: route intraperitoneal; how it was run: as §3
[18] = test system: Mus musculus; experiment: Depression of forced motor activity in Swiss-Webster mouse at 10 mg/kg, ip after 30 mins by rotarod test relative to control; format: functional; conditions: route intraperitoneal; how it was run: as §2
[19] = test system: Mus musculus; experiment: Depression of forced motor activity in Swiss-Webster mouse at 5 mg/kg, ip after 30 mins by rotarod test relative to control; format: functional; conditions: route intraperitoneal; how it was run: as §2
[20] = test system: Mus musculus; experiment: Depression of spontaneous motor activity in Swiss-Webster mouse at 10 mg/kg, ip by photocell cage test relative to control; format: functional; conditions: route intraperitoneal; how it was run: as §4
[21] = test system: Mus musculus; experiment: Depression of spontaneous motor activity in Swiss-Webster mouse at 5 mg/kg, ip by photocell cage test relative to control; format: functional; conditions: route intraperitoneal; how it was run: as §4
[22] = species: Rattus norvegicus; experiment: Reduction in respiration rate in Wistar rat; format: functional, organism-based; how it was run: as §5
[23] = species: Rattus norvegicus; experiment: Increase in heart rate in Wistar rat; format: functional, organism-based; how it was run: as §5
[24] = test system: Rattus norvegicus; experiment: Increase in motor activity in Wistar rat at 5 to 30 mg/kg, ip; format: functional, organism-based; how it was run: as §5

Which LD50 at 168 h [1] does the source give for `O[C@]1(c2ccc(Cl)cc2)CCN2CCCCC2C1` (some centres not stated) here?
The LD50 at 168 h was 229 mg/kg.

And the Activity [2]?
Its Activity is 26.7%.

And the Activity [3]?
Its Activity is 71.3%.

And the Activity [4]?
Its Activity is 9.7%.

What about the Activity [5] of the same molecule?
Its Activity is “Dose-dependent effect”.

And the Activity [6]?
The Activity was 18.1%.

What about the Activity [7] of the same molecule?
The Activity was 19.4%.

What about the Activity [8] of the same molecule?
The Activity was 2.6%.

What about the Activity [9] of the same molecule?
Its Activity is “Dose-dependent effect”.

What about the Activity [10] of the same molecule?
Its Activity is “Active”.

And the Activity [11]?
Its Activity is “Active”.

What about the Activity [12] of the same molecule?
The Activity was “Active”.

And the T [13]?
The T was 1 °C.

And the Activity [14]?
Its Activity is “Active”.

And the Activity [15]?
Its Activity is “Active”.

For `O[C@]1(c2ccc(C(F)(F)F)cc2)CCN2CCCCC2C1` (single isomer, unassigned), which LD50 at 168 h [1] is on record?
Its LD50 at 168 h is 125 mg/kg.

What about the Activity [2] of the same molecule?
Its Activity is 31.5%.

And the Activity [3]?
Its Activity is 100.6%.

What about the Activity [16] of the same molecule?
Its Activity is 115.2%.

What about the Activity [6] of the same molecule?
The Activity was 17.5%.

What about the Activity [7] of the same molecule?
The Activity was 39.3%.

And the Activity [17]?
Its Activity is 90%.

What about the Activity [9] of the same molecule?
Its Activity is “Dose-dependent effect”.

Which LD50 at 168 h [1] does the source give for `O[C@]1(c2cccc(Cl)c2)CCN2CCCCC2C1` (single isomer, unassigned) here?
Its LD50 at 168 h is 134 mg/kg.

And the Activity [2]?
The Activity was 34.3%.

And the Activity [3]?
Its Activity is 83.6%.

And the Activity [16]?
Its Activity is 88.6%.

And the Activity [6]?
Its Activity is 74.3%.

What about the Activity [7] of the same molecule?
The Activity was 89.9%.

Which results are given for `O[C@]1(c2cccc(C(F)(F)F)c2)CCN2CCCCC2C1` (single isomer, unassigned)?
LD50 at 168 h [1]: 137 mg/kg; Activity [2]: 56.6%; Activity [3]: 98.1%; Activity [16]: 107.2%; Activity [6]: 35.4%; Activity [7]: 45.1%; Activity [17]: 70.3%; Activity [9]: Dose-dependent effect

What does the source list for `O[C@@]1(c2ccc(Cl)cc2)CCN2CCCCC2C1` (single isomer, unassigned)?
LD50 at 168 h [1]: 67.5 mg/kg; Activity [3]: 87.6%; Activity [18]: 101.9%; Activity [19]: 105.9%; Activity [7]: 22.5%; Activity [20]: 439.6%; Activity [21]: 526.8%; Activity [22]: Active; Activity [23]: Active; Activity [24]: inactive
